Test results reported in ChEMBL document CHEMBL1240442, “Design and synthesis of novel tricyclic benzoxazines as potent 5-HT(1A/B/D) receptor antagonists leading to the discovery of 6-{2-[4-(2-methyl-5-quinolinyl)-1-piperazinyl]ethyl}-4H-imidazo[5,1-c][1,4]benzoxazine-3-carboxamide (GSK588045)” (J Med Chem, 2010).

Tests used:
Assay type in all cases: ADME, organism-based
[1] = Clearance in Sprague-Dawley rat blood at 0.5 mg/kg, iv and 1 mg/kg, po; settings: whole blood
Summary of the method: (§1)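 Male Sprague-Dawley rats given 0.5 mg free base/kg iv bolus and 1 mg/kg po. Blood compound levels measured by protein precipitation and HPLC-MS/MS.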

[2] = Volume of distribution at steady state in Sprague-Dawley rat at 0.5 mg/kg, iv and 1 mg/kg, po; settings: in vivo, read-out: Vdss; summary of the method: as §1
[3] = Half life in Sprague-Dawley rat at 0.5 mg/kg, iv and 1 mg/kg, po; settings: in vivo; summary of the method: as §1
[4] = Oral bioavailability in Sprague-Dawley rat at 1 mg/kg; settings: in vivo; summary of the method: as §1
[5] = Ratio of drug level in brain to blood in Sprague-Dawley rat at 0.5 mg/kg, iv and 1 mg/kg, po after 1 hr; settings: brain/whole blood, read-out: BBR

Compound | clearance [1] | Vd [2] | half-life [3] | bioavailability [4] | Kp at 1 h [5]
Cc1ccc2c(N3CCN(CCc4cccc5c4OCc4nnc(C)n4-5)CC3)cccc2n1 | 0.72 L/h/kg | 1.6 L/kg | 1.8 h | 51% | 0.5
Cc1ccc2c(N3CCN(CCc4cccc5c4OCc4c(C(=O)N(C)C)ncn4-5)CC3)cccc2n1 | 1.74 L/h/kg | 3.5 L/kg | 2.1 h | 50% | 1.8
Cc1ccc2c(N3CCN(CCc4cccc5c4OCc4c(C#N)ncn4-5)CC3)cccc2n1 | 0.6 L/h/kg | 3.9 L/kg | 5.1 h | 48% | 1.6
CNC(=O)c1ncn2c1COc1c(CCN3CCN(c4cccc5nc(C)ccc45)CC3)cccc1-2 | 0.48 L/h/kg | 3.8 L/kg | 6.3 h | 104% | 2.4

Further lines, results first:

clearance [1] | Vd [2] | half-life [3] | bioavailability [4] | Kp at 1 h [5] | Compound
0.6 L/h/kg | 7.1 L/kg | 8.7 h | 43% | 2.7 | CC(=O)c1ncn2c1COc1c(CCN3CCN(c4cccc5nc(C)ccc45)CC3)cccc1-2
0.6 L/h/kg | 2.9 L/kg | 4.4 h | 45% | 1.1 | Cc1ccc2c(N3CCN(CCc4cccc5c4OCc4c(C(N)=O)ncn4-5)CC3)cccc2n1
1.2 L/h/kg | 5 L/kg | 3.1 h | 43% | 3.2 | Cc1ccc2c(N3CCN(CCc4cccc5c4OCc4c(C(=O)N6CCCC6)ncn4-5)CC3)cccc2n1
0.72 L/h/kg | 5.5 L/kg | 7.6 h | 65% | 1.7 | Cc1ccc2c(N3CCN(CCc4cccc5c4OCc4c(C(=O)N6CCOCC6)ncn4-5)CC3)cccc2n1
